Rce1 inhib = yeast Rce1p protease inhibitors, primary screen, biochemical, fluorescence, cell-free homogeneous; calls only; yeast membranes, quenched prenylated peptide cleavage fluorescence; CAAX prenyl protease 2 (Saccharomyces cerevisiae (strain ATCC 204508 / S288c)), Q03530; 290,000 compounds, 0.27% hits; AID 2563, 2010;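 active means fall in fluorescence gain of 50% or more versus controls, with final raw signal at or below 3038400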;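 further: plate controls were neutral control wells for no effect and wells lacking membranes for full effect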
core dimer inh = inhibitors of HCV core protein dimerization, primary screen, biochemical, TR-FRET, high-throughput | inhibition, % at 5 µM | 300,000 compounds, 0.33% hits | TR-FRET GST/Flag-core106 dimerization, 1536-well | AID 1899, 2009;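 active means inhibition above the mean of all tested compounds plus 3 SD, set per screening campaign, cut at about 45% in these data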
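Material: Tagged HCV core106 pair (GST and Flag) | Amount: GST-core106 13.5 nM, Flag-core106 17 nM | Medium: KF-containing HEPES buffer, pH 7.45, DTT, CHAPS, BSA | Reagent: Eu donor and XL665 acceptor anti-tag antibodies | Schedule: 4 h at 22.5 °C | Technique: Time-resolved FRET, ex 340 nm, em 617 and 671 nm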
NadD inh = inhibitors of S. aureus NadD, primary screen, biochemical, colorimetric, uHTS; purified NadD enzyme, colorimetric absorbance read-out; 360,000 compounds, 0.78% hits; inhibition, % at 20 µM; in the data active means inhibition above about 26%
Pemphigus Ab inh = inhibitors of pemphigus antibody binding to DSG3, primary screen, biochemical, bead-based, flow cytometry, scFv-GFP | Desmoglein-3 (Homo sapiens), P32926 | DSG3-coupled beads, scFv-anti-DSG3-GFP binding; active compounds read low | binding (percent of control), % at 10 µM | 310,000 compounds, 0.48% hits | AID 588358, 2011;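 active means binding more than 3 SD below its plate's average and above zero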;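 further: hits lower antibody fragment binding to DSG3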
Target sequence (P32926 whole entry, looked up, the tested form may be a part): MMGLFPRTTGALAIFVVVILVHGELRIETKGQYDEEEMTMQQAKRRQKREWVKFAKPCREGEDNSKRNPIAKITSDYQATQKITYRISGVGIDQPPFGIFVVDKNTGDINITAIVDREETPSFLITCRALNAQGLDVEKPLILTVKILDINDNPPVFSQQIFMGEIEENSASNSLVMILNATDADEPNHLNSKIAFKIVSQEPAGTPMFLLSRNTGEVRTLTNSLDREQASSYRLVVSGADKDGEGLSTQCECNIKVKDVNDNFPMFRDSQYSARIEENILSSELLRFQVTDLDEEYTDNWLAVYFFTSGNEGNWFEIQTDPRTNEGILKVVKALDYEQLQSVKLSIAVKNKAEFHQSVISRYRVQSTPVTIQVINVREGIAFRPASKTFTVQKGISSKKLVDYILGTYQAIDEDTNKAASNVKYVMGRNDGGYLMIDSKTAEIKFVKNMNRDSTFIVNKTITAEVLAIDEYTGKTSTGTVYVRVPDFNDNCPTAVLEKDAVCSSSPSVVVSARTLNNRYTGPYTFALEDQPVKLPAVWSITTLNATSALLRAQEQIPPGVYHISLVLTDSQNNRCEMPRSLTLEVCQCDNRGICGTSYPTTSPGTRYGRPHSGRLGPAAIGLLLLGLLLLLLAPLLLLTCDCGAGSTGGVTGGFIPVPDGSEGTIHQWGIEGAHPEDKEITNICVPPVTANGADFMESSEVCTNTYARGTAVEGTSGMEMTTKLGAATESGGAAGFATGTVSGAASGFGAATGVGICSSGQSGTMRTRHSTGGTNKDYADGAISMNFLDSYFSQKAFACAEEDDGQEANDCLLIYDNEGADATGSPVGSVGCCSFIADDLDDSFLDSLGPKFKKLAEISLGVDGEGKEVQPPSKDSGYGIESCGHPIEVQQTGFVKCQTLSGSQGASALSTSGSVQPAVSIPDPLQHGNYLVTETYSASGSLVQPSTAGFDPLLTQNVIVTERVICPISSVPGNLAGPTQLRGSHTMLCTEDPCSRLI
TbMetRS inhib = T. brucei MetRS inhibitors, primary screen, biochemical, luminescence; 360,000 compounds, 0.4% hits; purified T. brucei MetRS, ATP depletion, Kinase-Glo luminescence; methionyl-tRNA synthetase (Trypanosoma brucei brucei); AID 624268, 2012; inhibition, % at 11.9 µM;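 active means inhibition above a per-plate cutoff of the control wells' mean inhibition plus 3 SD, cut at about 5.5% in these data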;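 further: 0% = DMSO wells median and 100% = median of wells with control inhibitor compound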
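Test system – parasite MetRS enzyme · Reagent – substrates ATP, L-methionine and bulk Escherichia coli tRNA · Doses – 11.9 µM compound single dose, 0.9% DMSO · Times – 15 min enzyme-compound preincubation, 2 h reaction, 10 min detection, 25 °C · Signal – Kinase-Glo luminescence, ATP depletion format · Controls – DMSO-only wells as low control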
Active calls of the source: *; i = inactive; / = not tested or not shown; + = active, no number. The list is not random: actives were taken first. Their share in the collection is about 1.9%.

SMILES	Rce1 inhib	core dimer inh	NadD inh	Pemphigus Ab inh	TbMetRS inhib
C/C(=N\Nc1ccc(C(=O)c2c(C)cc3ccccn23)cc1[N+](=O)[O-])c1ccc(O)cc1	i	7.1	35.7*	91.0	-0.5
CSc1nc(NCCN(C)C)c2sc3nc(-c4ccco4)c4c(c3c2n1)CCC4	/	/	-4.2	116.0	2.0
COc1ccc(NC(=O)Cn2cnc3c(cnn3C(C)(C)C)c2=O)cc1OC	i	2.4	-4.6	/	0.6
CCOc1cc(N2CCOCC2)c(OCC)cc1NC(=O)COc1cccc(CC)c1	/	/	2.5	98.4	-0.3
CCOC1=C2[C@H](c3ccccc3)N(S(=O)(=O)c3ccc(C)cc3)C(C(C)(C)C)[C@H]2C(C#N)(C#N)C(C#N)(C#N)C1 (some centres not stated)	/	/	34.2*	/	-0.5
COc1cc(NC(=O)C2CC(c3ccc(Cl)cc3)=NO2)cc(OC)c1OC (configuration not stated)	/	11.5	-7.9	63.0*	0.0
COc1ccc(/C(CC2(O)C(=O)Nc3ccccc32)=N\O)cc1 (configuration not stated)	i	1.7	-1.7	/	0.2
Cc1ccc(S(=O)(=O)NNC(=O)c2cc3cc4ccccc4nc3s2)cc1	i	7.2	9.6	/	8.3*
Cc1ccc(NS(=O)(=O)c2ccc(NC(=O)N3CCCCC3)cc2)cc1	+	-7.0	-2.6	/	-0.2
CCC(=O)Nc1nnc(SCc2ccc(F)cc2)s1	i	0.7	11.0	103.3	-0.8
Cc1c(Cl)cccc1NC(=O)CNC(=O)c1cn(-c2ccccc2)nc1-c1cccnc1	/	/	10.5	101.9	30.7*
COc1ccccc1NC(=O)CSc1nnc(Cc2cc(=O)[nH]c(=O)[nH]2)n1-c1ccccc1	i	-0.8	-2.5	96.3	0.1
Cc1ccc(C(=O)C2C(=O)c3ccccc3C2=O)cc1	i	-3.4	-2.5	107.7	-0.4
CN1CCCC1(C)C(=O)Nc1ccc(-n2cccc2)cc1 (configuration not stated)	/	/	1.7	/	0.3
O=C(C[n+]1cccc2ccccc21)c1ccc(NC(=O)c2ccccc2)cc1	i	-10.3	5.9	424.7	0.3
O=C(CCCn1c(=O)[nH]c2ccsc2c1=O)NC1CCCCC1	i	1.1	-1.5	123.1	-0.1
CCCNC(=O)Cn1c(=O)/c(=C\c2ccc(-c3ccc([N+](=O)[O-])cc3)o2)s/c1=C\C(=O)C(C)(C)C	i	13.1	30.5*	257.4	-0.7
CCOc1cc(/C=C2\C(=O)N(c3nc(-c4ccc(Br)cc4)cs3)N=C2c2ccccc2)ccc1O	i	54.6*	76.5*	89.2	-0.1
CC(NC(=O)CN(C)CC(=O)Nc1cccc(F)c1)c1ccccc1 (configuration not stated)	/	/	-1.0	105.4	-0.2
Nc1c(C(=O)Nc2cccc(C(=O)O)c2)sc2nc3c(cc12)CCCC3	+	4.7	3.1	106.3	0.0
COCCCNC(=O)CC(NCCCOC)C(=O)O (configuration not stated)	i	-10.4	0.4	95.8	-0.8
C[C@@]12C(=O)N(c3ccc(F)cc3)C(=O)N1[C@@H]1c3ccccc3OC[C@@H]1[C@H]2c1ccccc1	i	6.5	0.4	99.5	-0.4
O=C(O)c1ccc(OCCOc2ccccc2)cc1	i	-14.3	-5.1	93.5	0.1
C=CCn1c(SCC(=O)N(CC)CC)nc(O)cc1=O	i	-2.5	1.8	98.6	-0.2
O=C(C1CC(=O)N(c2ccccc2)C1)N1CCC(c2nc3ccccc3[nH]2)CC1 (configuration not stated)	i	0.0	4.8	19.5	0.2
SMILES	Rce1 inhib	core dimer inh	NadD inh	Pemphigus Ab inh	TbMetRS inhib
CCc1cccc(C)c1NC(=O)CSc1nc2ccc(N3C(=O)c4ccccc4C3=O)cc2s1	i	47.1*	19.5	103.6	-1.5
c1ccc2sc(N3CCOCC3)nc2c1	i	-0.8	0.9	101.5	-0.4
COc1cc(/C=N/n2c(-c3ccc4c(c3)NC(=O)CO4)csc2=Nc2cccc(C)c2)ccc1O	i	-3.7	34.6*	94.1	-0.5
CCOC(=O)C(Cc1ccc(NC(=O)/C(=C/c2ccccc2)NC(=O)c2ccccc2)cc1)N1C(=O)c2ccccc2C1=O (configuration not stated)	i	58.3*	18.9	/	0.4
OCCNc1nc(-c2ccccc2)c2cc(Br)ccc2n1	/	-10.9	-2.1	98.7	-0.4
CC(C)Cn1c(SCC(=O)Nc2ccc3[nH]c(=O)[nH]c3c2)nc2ccccc2c1=O	i	-4.7	9.1	98.7	-0.4
Cc1c(/C=C2\NC(=O)NC2=O)c2ccccc2n1C	i	-19.9	-1.4	127.0	0.1
Nc1nonc1-n1nnc(C(=O)N/N=C/c2ccccc2)c1CSc1ccc(Cl)cc1	+	15.6	11.2	105.4	-0.2
Cc1ccc(/C=N/NC(=O)c2nnn(-c3nonc3N)c2C(C)C)o1	+	5.1	2.9	106.4	-0.8
CC(C)(C)N1C(=O)Cc2c1nc(N)c1c(N)nc(N3CCCCC3CO)c(C#N)c21 (configuration not stated)	i	-2.5	36.6*	105.1	-0.5
CCc1ccc(NC(=S)N(CCN2CCCCC2)Cc2ccco2)cc1	i	-2.2	-2.5	102.8	-0.3
COc1ccc2c(c1)cc(C(=O)N[C@@H](CCSC)C(=O)N1CCC(C(=O)O)CC1)n2C	+	-6.1	-4.1	92.3	0.1
COc1ccccc1N(CC(=O)NCc1ccco1)S(=O)(=O)c1ccc(C)cc1	i	31.4	-2.7	-59.7*	-0.1
Cc1ccc(C2(COC(=O)C(C)C)CO2)c(OC(=O)C(C)C)c1 (configuration not stated)	+	-7.3	-0.7	/	-2.9
N#CC1=C2SCN(Cc3ccccc3)CN2C(=O)CC1c1ccccc1F (configuration not stated)	i	7.6	4.5	92.8	-1.3
O=C(O)c1cccc(S(=O)(=O)Nc2ccccc2C(=O)NCCc2ccccc2)c1	i	4.6	-7.5	17.1*	-0.8
O=C(Nc1nc2ccccc2s1)c1cccc(S(=O)(=O)N2CCc3ccccc32)c1	i	13.6	13.8	87.7	-0.5
COc1ccc(OC)c(/C=C2\S/C(=N/NC(=O)c3ccc4ccccc4c3)NC2=O)c1	i	3.5	70.1*	106.9	-0.2
O=C(NC(c1ccc(Cl)cc1)c1cc(Cl)c2cccnc2c1O)c1cccnc1 (configuration not stated)	i	1.7	46.9*	93.1	-0.2
Cc1ccc(SCc2c(C(=O)N/N=C/c3ccc(C)o3)nnn2-c2nonc2N)cc1	/	/	3.6	86.2*	-0.2
